# Experimental data published in ChEMBL document CHEMBL5500386, “Design, synthesis and bioactivity evaluation of 4-hydroxycoumarin derivatives as potential anti-inflammatory agents against acute lung injury and colitis” (Eur J Med Chem, 2024).
# Calls of active or inactive are those of the source. The rule behind the calls is not given here.
# What was measured:
# [1] = Cmax in male Sprague-Dawley rat at 1 mg/kg, iv measured upto 24 hrs by triple quadrupole mass spectrometric analysis; format: ADME, organism-based; conditions: in vivo
# Procedure, shortened: (§1)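 Male SD rats (8 weeks, 200 g ± 20 g), n = 3 per route. Oral: 10 mg/kg by gavage in 0.05 % DMSO/normal saline, tail-vein blood at 13 times from 10 min to 24 h. IV: 1 mg/kg tail vein in 5 % DMSO/30 % PEG400/65 % saline, 14 samples from 5 min to 24 h. Heparinised plasma precipitated with acetonitrile containing internal standard. Non-compartmental analysis on mean concentrations.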
# Mus musculus [2] = assay: Protection against LPS-induced C57BL/6 mouse model of acute lung injury assessed as reduction in interstitial edema in lungs at 20 mg/kg, po administered 3 times for every 12 hrs followed by LPS stimulation at 5 mg/kg and measured after 6 hrs by H and E staining based analysis; format: functional, organism-based; conditions: time 30.0 hrs
# Procedure, shortened: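 LPS-induced ALI in C57BL/6 mice: 20 mg/kg orally three times at 12 h intervals, then intratracheal LPS 5 mg/kg, killed at 6 h. Lungs paraffin-embedded, cut into 5 μm sections and H&E stained. Viewed at ×20.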
# [3] = Acute toxicity in male ICR mouse assessed as histopathological changes in spleen at 500 to 1000 mg/kg, po administered daily for 10 days by H and E staining based analysis; format: organism-based; conditions: in vivo, 240 h, dose 500-1000 mg/kg, time 10 day
# Procedure, shortened: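 Male ICR mice (8 weeks, 30 g ± 2 g), acclimatised 1 week, randomised into 1000 mg/kg, 500 mg/kg and untreated control groups (n = 24 total). Dosed by daily gavage, compound dissolved in 0.5 % DMSO then added to normal saline. Body weight and behaviour recorded daily. Euthanised after 10 days; heart, liver, spleen, lung and kidney examined by H&E staining.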
# Mus musculus [4] = assay: Antiinflammatory activity in DSS-induced male C57BL/6 mouse model of inflammatory bowel disease assessed as increase in body weight at 20 mg/kg, IG administered with compound and DSS for 7 days followed by DSS replacement with distilled water for 3 days; format: functional, organism-based; conditions: time 10.0 day
# Mus musculus [5] = assay: (§2) Antiinflammatory activity in DSS-induced male C57BL/6 mouse model of inflammatory bowel disease assessed as normal appearance of goblet cells at 20 mg/kg, IG administered with compound and DSS for 7 days followed by DSS replacement with distilled water for 3 days by H and E staining based analysis; format: functional, organism-based; conditions: time 10.0 day
# J774.A1 [6] = assay: Inhibition of LPS-induced NF-kappaB activation in mouse J774.A1 cells assessed as reduction in p65 phosphorylation at 5 to 20 uM pretreated for 2 hrs followed by LPS stimulation and measured after 30 mins by Western blot analysis; format: cell-based; conditions: dose 5-20 µM, time 2.5 hrs
# Procedure, shortened: (§3)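 J774A.1 macrophages pretreated with 20, 10 or 5 μM for 2 h, then LPS 0.5 μg/mL for 30 min. RIPA lysates quantified by Bradford. 40 μg run on 12.5 % SDS-PAGE and transferred to PVDF. Blocked 1.5 h in BSA, primary antibody overnight at 4 °C, secondary 2 h at room temperature, detected by ECL.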
# [7] = Oral bioavailability in male Sprague-Dawley rat at 10 mg/kg measured upto 24 hrs by triple quadrupole mass spectrometric analysis; format: ADME, organism-based; conditions: in vivo; procedure, shortened: as §1
# Mus musculus [8] = assay: Antiinflammatory activity in DSS-induced male C57BL/6 mouse model of inflammatory bowel disease assessed as normal appearance of crypt cells at 20 mg/kg, IG administered with compound and DSS for 7 days followed by DSS replacement with distilled water for 3 days by H and E staining based analysis; format: functional, organism-based; conditions: time 10.0 day
# J774.A1 [9] = assay: Inhibition of LPS-induced MAPK activation in mouse J774.A1 cells assessed as reduction in JNK phosphorylation at 5 to 20 uM pretreated for 2 hrs followed by LPS stimulation and measured after 30 mins by Western blot analysis; format: cell-based; conditions: dose 5-20 µM, time 2.5 hrs; procedure, shortened: as §3
# J774.A1 [10] = assay: Antiinflammatory activity in LPS-induced mouse J774.A1 cells assessed as reduction in IL-6 mRNA transcription pretreated for 2 hrs followed by LPS stimulation and measured after 6 hrs by RT-qPCR analysis; format: functional, cell-based; conditions: dose 2.5-10 µM
# Procedure, shortened: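 J774A.1 or THP-1 cells pretreated with compound for 2 h, then LPS 0.5 μg/mL for 6 h, in triplicate. Total RNA extracted and reverse-transcribed. IL-6 quantified by RT-qPCR over 40 cycles and normalised to β-actin.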
# [11] = Half life in male Sprague-Dawley rat at 10 mg/kg, po measured upto 24 hrs by triple quadrupole mass spectrometric analysis; format: ADME, organism-based; conditions: in vivo; procedure, shortened: as §1
# [12] = Tmax in male Sprague-Dawley rat at 10 mg/kg, po measured upto 24 hrs by triple quadrupole mass spectrometric analysis; format: ADME, organism-based; conditions: in vivo; procedure, shortened: as §1
# Mus musculus [13] = assay: Protection against LPS-induced C57BL/6 mouse model of acute lung injury assessed as reduction in thickening of the alveolar septum at 20 mg/kg, po administered 3 times for every 12 hrs followed by LPS stimulation at 5 mg/kg and measured after 6 hrs by immunohistochemical staining based analysis; format: functional, organism-based; conditions: time 30.0 hrs
# Procedure, shortened: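 LPS-induced ALI in C57BL/6 mice: 20 mg/kg orally three times at 12 h intervals, then intratracheal LPS 5 mg/kg, lungs taken at 6 h. F4/80 IHC: xylene deparaffinisation, citrate pH 6 retrieval for 25 min, primary antibody at 4 °C for 12 h, secondary 1:2000, DAB and hematoxylin. Viewed at ×20.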
# Mus musculus [14] = assay: as §2, with “reduction in F4/80 positive cell population in intestine” for “normal appearance of goblet cells”, “immunohistochemistry” for “H and E”; format: functional, organism-based; conditions: time 10.0 day
# Procedure, shortened: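 DSS colitis in C57BL/6 mice (2.5 % DSS for 7 days, then water for 3 days), 20 mg/kg po daily in DMSO/CMC-Na, n = 6. Colon fixed in 4 % formaldehyde. For IHC: deparaffinised in xylene, antigen retrieval by boiling in citrate buffer pH 6 for 25 min, primary antibody at 4 °C for 12 h, secondary 1:2000, then DAB with hematoxylin counterstain.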
# J774.A1 [15] = assay: Inhibition of LPS-induced NF-kappaB activation in mouse J774.A1 cells assessed as reduction in IkappaBalpha degradation at 5 to 20 uM pretreated for 2 hrs followed by LPS stimulation and measured after 30 mins by Western blot analysis; format: cell-based; conditions: dose 5-20 µM, time 2.5 hrs; procedure, shortened: as §3
# Mus musculus [16] = assay: Antiinflammatory activity in DSS-induced male C57BL/6 mouse model of inflammatory bowel disease assessed as decrease in disease index at 20 mg/kg, IG administered with compound and DSS for 7 days followed by DSS replacement with distilled water for 3 days; format: functional, organism-based; conditions: time 10.0 day
# [17] = AUC (0 to t) in male Sprague-Dawley rat at 10 mg/kg, po measured upto 24 hrs by triple quadrupole mass spectrometric analysis; format: ADME, organism-based; conditions: in vivo; procedure, shortened: as §1
# [18] = AUC (0 to t) in male Sprague-Dawley rat at 1 mg/kg, iv measured upto 24 hrs by triple quadrupole mass spectrometric analysis; format: ADME, organism-based; conditions: in vivo; procedure, shortened: as §1
structure (smiles),measurement,setting,value
CC(=O)N1CCN(CCOc2cc(=O)oc3ccccc23)CC1,Cmax,[1],2030 ng/mL
same,Activity,Mus musculus [2],Active
same,Activity,[3],Non-Toxic
same,Activity,Mus musculus [4],Active
same,Activity,Mus musculus [5],Active
same,inhibition,J774.A1 [6],inactive
same,bioavailability,[7],28.7%
same,Activity,Mus musculus [8],Active
same,inhibition,J774.A1 [9],inactive
same,Activity,J774.A1 [10],Dose-Dependent Effect
same,half-life,[11],2.36 h
same,Tmax,[12],0.67 h
same,Activity,Mus musculus [13],Active
same,Activity,Mus musculus [14],Active
same,inhibition,J774.A1 [15],inactive
same,Activity,Mus musculus [16],Active
same,AUC(0-t) at 24 h,[17],2670 ng·h/mL
same,AUC(0-t) at 24 h,[18],929 ng·h/mL
